High-throughput results deposited in PubChem BioAssay by several laboratories.
Beta cell apopt – blocks beta cell apoptosis; INS-1E cytokine-induced death, ATP luminescence, 48 h; percent of positive-control rescue, neutral wells zero; protection from apoptosis, % (concentration not given with the values); 300,000 compounds, 0.8% hits; AID 435005;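 active = Every replicate reaches about 75%, or at least half do and their mean reaches it too, limit read from the data; inconclusive = At least half of replicates reach the limit but their mean does not; inactive = Under half of replicates reach the limit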;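 also: higher means more ATP so stronger rescue from cytokine killing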
L major viab – Leishmania major promastigote growth inhibition. Leishmania major promastigotes, resazurin fluorescence viability. inhibition, % at 10 µM. 200,000 compounds, 9% hits; in the data active = inhibition above about 50%;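 also: promastigotes grown with compound for 44 hours at 28 °C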
CSC inhib – cancer stem cell inhibition. 300,000 compounds, 1.1% hits. inhibition, % at 7.5 µM. cancer stem cell-like cells viability, luminescence. AID 2717; in the data active = inhibition above about 75%; inconclusive = no clear call, values can overlap the other calls; tested in HMLE shEcad cells
T cruzi inh – blocks replication of Trypanosoma cruzi | T. cruzi beta-gal in NIH3T3, luminescence, 90 h | inhibition, % (test concentration not listed) | 300,000 compounds, 1.4% hits | AID 1885;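 active = mean inhibition across valid replicates above about 55%, limit read from the data; inconclusive = mean below that limit but half or more replicates reach it; inactive = mean below it, under half of replicates reach it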;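 also: signal also drops with host cell toxicity which is not excluded here; higher percent means less beta-gal luminescence so fewer parasites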
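System – NIH/3T3 host cells with β-galactosidase reporter T. cruzi · Doses – single 50 nL compound addition per well in DMSO · Reagent – 5000 T. cruzi trypomastigotes/well · Medium – Low-serum DMEM with 2% FBS · Timing – ≥90 h infection period, 3 h prior cell attachment · Evaluation – parasite load inhibition, % · Technique – GalScreen luminescence, 60 min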
SKKanGAS inh – SKKanGAS growth inhibition; S. pyogenes SKKanGAS, kanamycin growth, BacTiter-Glo, 6 h; inhibition, % at 7.5 µM; 300,000 compounds, 1.3% hits; AID 1662;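 active = mean replicate score, as percent of positive control median, at least 50; inconclusive = mean below 50 but one replicate at or above 50; inactive = mean and every replicate below 50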;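 also: strain carries kanamycin resistance gene driven by streptokinase promoter and grows in 40 µg/ml kanamycin; loss of luminescence reflects streptokinase promoter inhibition or plain growth inhibition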
Mdm2-MdmX inh – human Mdm2/MdmX binding inhibition; AID 485346; inhibition, % at 8 µM; O15151+Q00987; SaOS-2 split-luciferase Mdm2/MdmX complementation, luminescence; 330,000 compounds, 3% hits;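 active = inhibition of at least 50% at 8 µM in the primary screen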
Target sequence (O15151 whole entry, looked up): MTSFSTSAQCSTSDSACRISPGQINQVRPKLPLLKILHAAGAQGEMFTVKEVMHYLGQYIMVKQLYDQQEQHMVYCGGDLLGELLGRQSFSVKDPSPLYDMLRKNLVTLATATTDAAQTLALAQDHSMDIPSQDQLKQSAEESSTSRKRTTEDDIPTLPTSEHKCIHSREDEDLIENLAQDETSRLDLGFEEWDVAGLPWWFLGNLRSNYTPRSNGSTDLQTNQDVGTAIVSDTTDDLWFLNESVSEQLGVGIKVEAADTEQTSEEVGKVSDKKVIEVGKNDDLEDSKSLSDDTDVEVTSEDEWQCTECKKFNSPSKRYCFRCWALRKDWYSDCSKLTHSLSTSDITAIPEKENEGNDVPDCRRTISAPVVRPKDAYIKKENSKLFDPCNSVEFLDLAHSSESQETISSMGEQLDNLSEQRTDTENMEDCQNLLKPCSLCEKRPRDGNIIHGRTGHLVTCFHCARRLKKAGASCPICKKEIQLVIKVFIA
Target sequence (Q00987 whole entry, looked up): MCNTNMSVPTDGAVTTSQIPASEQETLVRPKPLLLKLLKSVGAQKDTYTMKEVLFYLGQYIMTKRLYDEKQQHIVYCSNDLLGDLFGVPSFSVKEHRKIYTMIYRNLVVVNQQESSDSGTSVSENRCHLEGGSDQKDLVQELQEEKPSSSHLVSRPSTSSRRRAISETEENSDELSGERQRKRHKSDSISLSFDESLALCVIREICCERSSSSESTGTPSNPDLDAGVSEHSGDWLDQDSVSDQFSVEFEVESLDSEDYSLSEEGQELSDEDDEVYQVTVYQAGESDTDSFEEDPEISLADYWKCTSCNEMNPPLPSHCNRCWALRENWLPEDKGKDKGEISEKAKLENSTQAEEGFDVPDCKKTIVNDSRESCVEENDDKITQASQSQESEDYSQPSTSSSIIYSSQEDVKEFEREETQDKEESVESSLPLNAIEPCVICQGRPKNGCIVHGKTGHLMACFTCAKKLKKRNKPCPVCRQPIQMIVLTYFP
Large screens that a line does not name were inactive. The list is not random: actives were taken first. Their share in the collection is about 9.4%.

CC(NC(=O)/C(=C/c1cccc([N+](=O)[O-])c1)NC(=O)c1ccco1)C(=O)O (stereo unspecified)	L major viab 55 (no result: CSC inhib)
COc1ccc(N2CCN(C(=O)c3ccc(CS(=O)(=O)c4ccc(Br)cc4)o3)CC2)cc1	none (no result: L major viab)
Nc1ncc2c(n1)-c1cc(Cl)ccc1SC2	T cruzi inh 72
COc1cccc(-c2cc(C(=O)N3CCN(C(=O)c4ccco4)CC3)on2)c1	none (no result: L major viab)
Cc1ccc(NC(=O)C2(NC(=O)c3ccccn3)CCCCC2)cc1Br	L major viab 58
COc1ccccc1-c1cc(C(=O)N2CCc3ccccc3C2)c2ccccc2n1	L major viab 100
O=C(NCC1CCN(c2ccc(S(=O)(=O)N3CCOCC3)cc2)CC1)Nc1ccccc1	none (no result: L major viab)
CCn1cc(CN2CCC(n3nccc3NC(=O)c3ccccc3C)CC2)c(C)n1	none (no result: L major viab)
CCC(C)n1c(OC)nc2c1c(=O)n(C)c(=O)n2C (stereo unspecified)	none
COc1ccc(OCC(=O)N2CCN(c3nnc(-c4ccccc4)c4ccccc34)CC2)cc1	none
CCNc1nc(NCC)nc(Oc2ccc(OCC)nn2)n1	none
S=C1NC[C@H](CC2CCCCC2)N1CC1CCCCC1	SKKanGAS inh 61
COCc1c(C(=O)N/N=C/c2cccc3ccccc23)nnn1-c1nonc1N	none
O=C(CN1CCN(c2ccc(Cl)cc2)CC1)c1ccc2c(c1)OCO2	none
COc1cccc(C(=O)C2CCCN(C(=O)c3cccc(C#CC(C)(C)O)c3)C2)c1 (stereo unspecified)	none
CC1(C)Cc2cccc(C(=O)NC3CCN(Cc4ccccc4)CC3)c2O1	none (no result: Beta cell apopt, L major viab)
COCc1cc(CN2CCCC(C(=O)Nc3cccc(-n4cnnn4)c3)C2)ccc1OC (stereo unspecified)	T cruzi inh 70 (no result: L major viab)
Cc1sc2ncnc(N3CCC(C(=O)Nc4nnc(SCc5ccccc5F)s4)CC3)c2c1C	SKKanGAS inh inconclusive (no result: L major viab)
O=C(Nc1ccccc1-c1ccccc1)c1ccc(=O)[nH]n1	none (no result: Beta cell apopt, L major viab)
Cc1ccc(-n2nnnc2SCC(=O)NCC2(N3CCOCC3)CCCCC2)c(C)c1	none (no result: Beta cell apopt, L major viab, CSC inhib, T cruzi inh, SKKanGAS inh)
Cc1ccc(-n2c(C)cc(/C=N/NC(N)=S)c2C)cc1	L major viab 100, T cruzi inh 65
COc1ccc(F)cc1C(=O)C1CCCN(Cc2c(C)n(C)n(-c3ccccc3)c2=O)C1 (stereo unspecified)	none
O=C(O)CCC(=O)Nc1ccccc1C(=O)N1CCN(c2ccc(Cl)cc2)CC1	none
O=C(c1cnn2c(C(F)(F)F)cc(-c3ccc4c(c3)OCO4)nc12)N1CCCCC1	L major viab 99
CCn1cc(CN2CCC(C(=O)Nc3ccc(Oc4cccnc4)cc3)CC2)cn1	SKKanGAS inh inconclusive (no result: L major viab)
O=C(OC(c1ccccc1)c1nccc2ccccc12)c1cc([N+](=O)[O-])cc([N+](=O)[O-])c1 (stereo unspecified)	L major viab 98, T cruzi inh 58
COc1ccc(NS(=O)(=O)c2cc(NC(=O)CNC(=O)c3ccc(C)s3)ccc2Cl)cc1	L major viab 84
Cc1ccccc1C(=O)Nc1ccc2nc3n(c(=O)c2c1)CCCC3	none (no result: L major viab)
COc1ccccc1NS(=O)(=O)c1cccc(NC(=O)Nc2ccccc2)c1	L major viab 99
Cc1cccc(C)c1OCC(=O)OCC(=O)Nc1ccc(Cl)cn1	none (no result: L major viab, CSC inhib, T cruzi inh, SKKanGAS inh)
COc1ccc(Cn2nnnc2C(c2cccs2)N2CCCCCC2)cc1 (stereo unspecified)	L major viab 56.9 (no result: Beta cell apopt)
COc1ccc(-c2nnc(Nc3nc4c(OC)cccc4s3)o2)cc1	L major viab 79, CSC inhib 81, SKKanGAS inh 73 (no result: Mdm2-MdmX inh)
COc1ccc(C(CCNCc2ccccc2)c2ccc(F)cc2)cc1 (stereo unspecified)	L major viab 99
CNC(=S)NC1CC2CCC(C1)N2Cc1ccccc1 (stereo unspecified)	L major viab 85.7
CCC1Oc2ccc(C)cc2N(CC(=O)N(Cc2ccc(C)o2)C2CC(C)(C)NC(C)(C)C2)C1=O (stereo unspecified)	none
Cc1csc2nc(COC(=O)CNC(=O)c3ccc(Cl)cc3)cc(=O)n12	none (no result: L major viab, CSC inhib, T cruzi inh, SKKanGAS inh)
COc1cc(CNCCCN2CCOCC2)ccc1OCC(=O)Nc1cccc(C(F)(F)F)c1	L major viab 100
Cc1ccc(C2CC(c3cccs3)=NN2C(=O)c2ccc(Br)o2)cc1 (stereo unspecified)	SKKanGAS inh 88
CC(C)=CCCC(C)CN1CCC(N2CCC(C(=O)N3CCCC3)CC2)CC1 (stereo unspecified)	L major viab 73
CCn1c2ccccc2c2nnc(SCC(=O)N(C)C3CCS(=O)(=O)C3)nc21 (stereo unspecified)	L major viab 66
CCN(CC)CCNC(=O)C12CC3CC(CC(C3)C1)C2	none
Brc1ccc(-c2cnco2)cc1	none
CSc1nc(N)nc(SCC(=O)C23CC4CC(CC(C4)C2)C3)c1C#N	T cruzi inh 65 (no result: CSC inhib)
CSc1ccc(C2C(C#N)=C(N)N(c3ccccc3)C3=C2C(=O)CCC3)cc1 (stereo unspecified)	L major viab 73.8
Cc1ccc(-c2cc(C(F)(F)F)n3ncc(C(=O)N4CCN(C)CC4)c3n2)cc1	L major viab 99 (no result: Beta cell apopt, T cruzi inh, SKKanGAS inh)
COc1ccc(C(=O)NCC(=O)OCCCOC(=O)CNC(=O)c2ccc(OC)c(OC)c2)cc1OC	SKKanGAS inh 50 (no result: Beta cell apopt, L major viab)
COc1ccc(CN2C3CCCC2CC(NC(=O)/C=C/c2ccccc2)C3)cc1 (stereo unspecified)	L major viab 87.5
Cc1cccc(NC2=NC(C)(C)N=C(N)N2)c1	SKKanGAS inh 111 (no result: CSC inhib)
CC(NS(=O)(=O)c1ccc2ccccc2c1)c1ccccn1 (stereo unspecified)	none (no result: L major viab, T cruzi inh, SKKanGAS inh)
C=C(C)CN(CC)C(=O)CCc1nnc(CCc2c[nH]c3ccccc23)o1	none
CCC1(c2ccccc2)NC(=O)N(CC(=O)Nc2ccc(N3CCOCC3)cc2)C1=O (stereo unspecified)	none (no result: L major viab, T cruzi inh, SKKanGAS inh)
CCN(CC)S(=O)(=O)c1ccc(OC)c(NC(=O)c2cccc(C)c2[N+](=O)[O-])c1	none
COc1ccc(C(=O)NC(=C(Cl)Cl)S(=O)(=O)c2ccc(C)cc2)cc1	none (no result: L major viab, Mdm2-MdmX inh)
O=C(NCCO)C(=O)NCC1OCCCN1S(=O)(=O)c1cccs1 (stereo unspecified)	L major viab 56
CCCC(c1nnnn1Cc1ccco1)N1CCN(c2cc(Cl)ccc2C)CC1 (stereo unspecified)	CSC inhib 136 (no result: T cruzi inh, SKKanGAS inh)
NC(=O)COc1ccc(-c2noc(COc3ccccc3[N+](=O)[O-])n2)cc1	none
O=C(NNC(=S)Nc1ccccc1)c1ccc(O)cc1	none (no result: L major viab)
Cc1nc2ccc(Cl)cc2nc(C)/c1=N\O	none
CC(=O)c1cc(CN2CCN(Cc3ccc(C)cc3)C(CCO)C2)cs1 (stereo unspecified)	L major viab 73
O=C(CCCCCN1C(=O)c2cccc([N+](=O)[O-])c2C1=O)Nc1ccccc1F	none (no result: L major viab)
CC12CC(NC(=O)N1c1cccc(C(=O)Nc3ncn[nH]3)c1)c1ccccc1O2 (stereo unspecified)	none
CCOc1ccc(C(=O)NC(=S)Nc2ccccc2N2CCCCC2)cc1[N+](=O)[O-]	L major viab 95, CSC inhib inconclusive
CCCCCNCc1ccc(Br)cc1	L major viab 87
CC(C)Cn1c(N)c(C(=O)COC(=O)c2cc(-c3ccco3)nc3ccccc23)c(=O)n(C)c1=O	L major viab 76.7
COc1ccc(-c2cc(C(F)F)n3ncc(C(=O)N4CCCCC4)c3n2)cc1	L major viab 100.0, T cruzi inh 89.3
CCOC(=O)c1sc(NC(=O)CNCc2ccccn2)c(C(=O)OCC)c1C	SKKanGAS inh 88 (no result: L major viab)
